Measurements from ChEMBL document CHEMBL1129934, “Synthesis, antimalarial activity, and molecular modeling of tebuquine analogues” (J Med Chem, 1997).

Legend:
[1] = Cellular accumulation ratio (CAR) for chloroquine sensitive HB3 strain of Plasmodium falciparum; type: functional
How it was run: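 IC50 for HB3 measured at a range of inoculum sizes in the [3H]-hypoxanthine 48 h assay. It is extrapolated to zero inoculum to give the absolute IC50. CAR is calculated as (measured IC50 − absolute IC50)/(absolute IC50 × fractional volume of parasitized RBC).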

[2] = system: Plasmodium falciparum; experiment: In vitro inhibition of chloroquine-resistant Plasmodium falciparum K1; type: functional, organism-based
How it was run: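 P. falciparum K1 (uncloned, Thailand) kept in human erythrocytes in RPMI 1640 with 25 mM HEPES, 32 mM NaHCO3, 10% human serum, under 3% O2/4% CO2/93% N2. Stocks in ethanol, final <1% ethanol. 48 h test at 1% initial parasitemia, 5% hematocrit, 37 °C; [3H]-hypoxanthine added at 24 h, incorporation counted at 48 h. IC50 by probit interpolation of log dose–response; triplicate.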

[3] = system: Plasmodium falciparum; experiment: In vitro inhibition of chloroquine-sensitive Plasmodium falciparum HB3; type: functional, organism-based
How it was run: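 HB3 parasites kept in human erythrocytes (2–5%) in RPMI 1640 with 25 mM HEPES, 32 mM NaHCO3, 10% human serum, gassed 3% O2/4% CO2/93% N2. 48 h assay: initial parasitemia 1%, 5% hematocrit, ethanol-dissolved drug (final <1% ethanol); [3H]-hypoxanthine (0.5 μCi) added at 24 h, counted after further 24 h. Triplicate; IC50 by probit interpolation of log dose–response.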

CC(C)(C)NCc1cc(Nc2ccnc3cc(Cl)ccc23)cc(-c2ccc(Cl)cc2)c1
CAR [1]: 1200 | IC50 ([2]; Plasmodium falciparum): 0.0742 µM | IC50 [3]: 0.0566 µM

CCN(CC)Cc1cc(Nc2ccnc3cc(Cl)ccc23)ccc1O
CAR [1]: 12600 | IC50 ([2]; Plasmodium falciparum): 0.0272 µM | IC50 [3]: 0.0037 µM

CC(C)(C)NCc1cc(Nc2ccnc3cc(Cl)ccc23)cc(-c2ccc(Cl)cc2)c1O [TEBUQUINE]
CAR [1]: 70200 | IC50 [2]: 0.0421 µM

CCN(CC)Cc1cc(Nc2ccnc3cc(Cl)ccc23)ccc1F
CAR [1]: 1710 | IC50 [3]: 0.0319 µM

CCNCc1cc(Nc2ccnc3cc(Cl)ccc23)ccc1O [DESETHYL AMODIAQUINE]
CAR [1]: 6410 | IC50 [3]: 0.0045 µM

CCN(CC)Cc1c(O)cc(F)c(Nc2ccnc3cc(Cl)ccc23)c1F
CAR [1]: 922 | IC50 [3]: 0.0473 µM

CC(C)(C)NCc1cc(Nc2ccnc3cc(Cl)ccc23)cc(-c2ccc(Cl)cc2)c1F [FLOUROTEBUQUINE]
CAR [1]: 1080 | IC50 [3]: 0.0616 µM

CCNCCCC(C)Nc1ccnc2cc(Cl)ccc12 (configuration not stated) [DESETHYLCHLOROQUINE]
CAR [1]: 682 | IC50 [3]: 0.017 µM

CCN(CC)Cc1cc(Nc2ccnc3cc(Cl)ccc23)cc(-c2ccc(Cl)cc2)c1F
IC50 ([2]; Plasmodium falciparum): 0.101 µM | IC50 [3]: 0.104 µM

CCN(CC)Cc1cc(Nc2ccnc3cc(Cl)ccc23)cc(F)c1O
CAR [1]: 1510 | IC50 [3]: 0.0552 µM

CCN(CC)CCCC(C)Nc1ccnc2cc(Cl)ccc12 (configuration not stated)
CAR [1]: 1860

CC(C)(C)NCc1cc(Nc2ccnc3cc(Cl)ccc23)ccc1O [N-TERT-BUTYL-AMODIAQUINE]
CAR [1]: 21100 | IC50 [3]: 0.0037 µM

CCN(CC)Cc1cccc(Nc2ccnc3cc(Cl)ccc23)c1
CAR [1]: 3090 | IC50 [3]: 0.0162 µM
